Laboratory results published in ChEMBL document CHEMBL1240442, “Design and synthesis of novel tricyclic benzoxazines as potent 5-HT(1A/B/D) receptor antagonists leading to the discovery of 6-{2-[4-(2-methyl-5-quinolinyl)-1-piperazinyl]ethyl}-4H-imidazo[5,1-c][1,4]benzoxazine-3-carboxamide (GSK588045)” (J Med Chem, 2010).

Legend:
Type in all cases: ADME, organism-based
[1] = Clearance in Sprague-Dawley rat blood at 0.5 mg/kg, iv and 1 mg/kg, po; details: whole blood
Method in brief: (§1)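 Male Sprague-Dawley rats given 0.5 mg free base/kg iv bolus and 1 mg/kg po. Blood compound levels measured by protein precipitation and HPLC-MS/MS.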

[2] = Volume of distribution at steady state in Sprague-Dawley rat at 0.5 mg/kg, iv and 1 mg/kg, po; details: in vivo, read-out: Vdss; method in brief: as §1
[3] = Ratio of drug level in brain to blood in Sprague-Dawley rat at 0.5 mg/kg, iv and 1 mg/kg, po after 1 hr; details: brain/whole blood, read-out: BBR
[4] = Oral bioavailability in Sprague-Dawley rat at 1 mg/kg; details: in vivo; method in brief: as §1
[5] = Half life in Sprague-Dawley rat at 0.5 mg/kg, iv and 1 mg/kg, po; details: in vivo; method in brief: as §1

clearance [1] [mL/min/kg]	Vd [2] [L/kg]	Kp at 1 h [3]	bioavailability [4] [%]	half-life [5] [h]	SMILES
10	7.1	2.7	43	8.7	CC(=O)c1ncn2c1COc1c(CCN3CCN(c4cccc5nc(C)ccc45)CC3)cccc1-2
12	1.6	0.5	51	1.8	Cc1ccc2c(N3CCN(CCc4cccc5c4OCc4nnc(C)n4-5)CC3)cccc2n1
29	3.5	1.8	50	2.1	Cc1ccc2c(N3CCN(CCc4cccc5c4OCc4c(C(=O)N(C)C)ncn4-5)CC3)cccc2n1
10	3.9	1.6	48	5.1	Cc1ccc2c(N3CCN(CCc4cccc5c4OCc4c(C#N)ncn4-5)CC3)cccc2n1
8	3.8	2.4	104	6.3	CNC(=O)c1ncn2c1COc1c(CCN3CCN(c4cccc5nc(C)ccc45)CC3)cccc1-2
10	2.9	1.1	45	4.4	Cc1ccc2c(N3CCN(CCc4cccc5c4OCc4c(C(N)=O)ncn4-5)CC3)cccc2n1
20	5	3.2	43	3.1	Cc1ccc2c(N3CCN(CCc4cccc5c4OCc4c(C(=O)N6CCCC6)ncn4-5)CC3)cccc2n1
12	5.5	1.7	65	7.6	Cc1ccc2c(N3CCN(CCc4cccc5c4OCc4c(C(=O)N6CCOCC6)ncn4-5)CC3)cccc2n1
